Laboratory results reported in ChEMBL document CHEMBL4011621, “A Novel Series of Highly Potent Small Molecule Inhibitors of Rhinovirus Replication” (J Med Chem, 2017).

How the values were obtained:
rhinovirus B14 = assay: Antiviral activity against Human rhinovirus B14 infected in human H1HeLa cells assessed as protection against virus induced cytopathic effect after 3 days by MTT assay; type: functional, cell-based; conditions: Rhinovirus B, H1-HeLa, 72 h
rhinovirus A21 = assay: Antiviral activity against Human rhinovirus A21 infected in human H1HeLa cells assessed as protection against virus induced cytopathic effect after 3 days by MTT assay; type: functional, cell-based; conditions: Rhinovirus A, H1-HeLa, 72 h
How it was run: (§1)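 CPE-reduction assay in H1HeLa cells plated 2 d before. Equal volumes of virus and compound were added and held at 33 °C for 3 d under CO2. Supernatant was removed, then MTT was added for 1 h at 37 °C. Formazan was dissolved and read at 540 nm against a 690 nm reference. Survival was scaled between uninfected untreated wells (100%) and virus-only wells (0%); mean ± SD, three experiments.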

[1] = Cytotoxicity against human H1HeLa cells assessed as decrease in cell viability after 3 days by MTT assay; type: cell-based, H1-HeLa
[2] = Antiviral activity against Human rhinovirus A71 infected in human H1HeLa cells assessed as protection against virus induced cytopathic effect after 3 days by MTT assay; type: functional, cell-based; conditions: Rhinovirus A, H1-HeLa, 72 h; how it was run: as §1
[3] = Selectivity index, ratio of CC50 for human H1HeLa cells to EC50 for Human rhinovirus A71 infected in human H1HeLa cells; type: toxicity, cell-based; conditions: read-out: Ratio CC50/EC50
How it was run: (§2)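 H1HeLa cells plated 2 d ahead; virus plus compound (equal volumes) incubated 33 °C, 3 d, CO2. MTT 1 h at 37 °C, A540/A690. Survival scaled between uninfected untreated (100%) and virus-only (0%) wells to give EC50. CC50 = 50% cell death by MTT in H1HeLa. SI = CC50/EC50; at least three independent experiments.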

Poliovirus 3 = assay: Antiviral activity against Human poliovirus 3 infected in human HeLa cells assessed as protection against virus induced cytopathic effect after 2 days by MTT assay; type: functional, cell-based; conditions: Enterovirus C, 48 h
How it was run: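 HeLa cells; MTT-based CPE reduction. Virus and compound added in equal volumes, incubated 37 °C for 2 d in CO2. Supernatant removed, MTT 1 h at 37 °C, formazan dissolved, absorbance 540 nm (690 nm reference). Uninfected untreated wells = 100% survival, virus-only = 0%. EC50 = 50% inhibition; means ± SD, three experiments.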

[4] = Cytotoxicity aganist human HeLa cells assessed as decrease in cell viability after 2 days by MTT assay; type: cell-based
[5] = Selectivity index, ratio of CC50 for human HeLa cells to EC50 for human poliovirus 3 infected in human HeLa cells; type: toxicity, cell-based; conditions: read-out: Ratio CC50/EC50
How it was run: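 SI = CC50/EC50 in HeLa cells. CC50 = 50% cell death by MTT. EC50 = 50% inhibition of PV3 CPE by MTT after 2 d at 37 °C, survival scaled to uninfected (100%) and virus-only (0%) wells. At least three independent experiments.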

[6] = Selectivity index, ratio of CC50 for human H1HeLa cells to EC50 for Human rhinovirus A21 infected in human H1HeLa cells; type: toxicity, cell-based; conditions: read-out: Ratio CC50/EC50; how it was run: as §2
[7] = Selectivity index, ratio of CC50 for human H1HeLa cells to EC50 for Human rhinovirus B14 infected in human H1HeLa cells; type: toxicity, cell-based; conditions: read-out: Ratio CC50/EC50; how it was run: as §2

| Structure (SMILES) | EC50 (rhinovirus B14) | EC50 (rhinovirus A21) | CC50 at 72 h [1] | EC50 [2] | selectivity ratio [3] | EC50 (Poliovirus 3) | CC50 at 48 h [4] | selectivity ratio [5] | selectivity ratio [6] | selectivity ratio [7] |
| --- | --- | --- | --- | --- | --- | --- | --- | --- | --- | --- |
| CCOC(=O)c1sc2cc(OC)ccc2c1C | > 100 µM | > 100 µM | > 100 µM | 3.8 µM | > 26 | 1.8 µM | > 100 µM | > 56 |  |  |
| CNC(=O)c1ccc(Oc2ccc3c(C)c(C(=O)OC(C)C)sc3c2)cn1 | > 7.6 µM | 3.3 µM | 7.6 µM | 1.7 µM | 4.5 | > 12.9 µM | 12.9 µM |  | 2.3 |  |
| CCCOC(=O)c1sc2cc(Oc3ccnc(C(=O)NC)c3)ccc2c1C | 2.9 µM | 0.33 µM | 37.4 µM | 0.064 µM | 580 | 0.71 µM | 57.1 µM | 80 | 110 | 13 |
| CNC(=O)c1cc(Oc2ccc3cc(C(=O)OC)sc3c2)ccn1 | > 100 µM | 75.6 µM | > 100 µM | 4.6 µM | > 22 | > 68.3 µM | 68.3 µM |  | > 1.3 |  |
| CCOC(=O)c1sc2cc(Oc3ccnc(C(=O)NC)c3)ccc2c1C#N | 82.5 µM | 20.7 µM | > 100 µM | 0.54 µM | > 190 | 55.4 µM | > 100 µM | > 1.8 | > 4.8 | > 1.2 |
| COc1ccc(OCc2ccc(COc3c(Cl)cccc3Cl)cc2)c(Cl)c1 | > 100 µM | 2 µM | > 100 µM | 0.25 µM | > 400 | 0.08 µM | 16 µM | 200 | > 50 |  |
| CCOC(=O)c1ccc2ccc(Oc3ccnc(C(=O)NC)c3)cc2n1 | 56.6 µM | 44.3 µM | > 100 µM | 1.3 µM | > 77 | 1.9 µM | > 100 µM | > 53 | > 2.3 | > 1.8 |
| CNC(=O)c1cc(Oc2ccc3ccc(C(=O)Oc4ccccc4)cc3c2)ccn1 | > 100 µM | > 100 µM | > 100 µM | 8.27 µM | > 12 | 60.1 µM | > 100 µM | > 1.7 |  |  |
| CCOC(=O)c1cc2ccc(Oc3ccccc3)cc2s1 | 68.6 µM | 51.1 µM | > 100 µM | 2.8 µM | > 36 | > 90.1 µM | 90.1 µM |  | > 2 | > 1.5 |
| CCOC(=O)c1sc2cc(Oc3ccnc(C(=O)OC)c3)ccc2c1C | > 24.9 µM | > 24.9 µM | 24.9 µM | 15 µM | 1.7 | > 26.2 µM | 26.2 µM |  |  |  |
| CNC(=O)c1cc(Oc2ccc3c(C)c(C(=O)O)sc3c2)ccn1 | > 100 µM | > 100 µM | > 100 µM | > 100 µM |  | > 100 µM | > 100 µM |  |  |  |
| CCOC(=O)c1sc2cc(Oc3ccnc(C(=O)NC)c3)ccc2c1Cl | 11.7 µM | 1.7 µM | 46.9 µM | 2.7 µM | 17 | > 45.6 µM | 45.6 µM |  | 28 | 4 |
| CNC(=O)c1cc(Oc2ccc3c(C)c(C(=O)OCc4ccccc4)sc3c2)ccn1 | > 18.8 µM | 0.55 µM | 18.8 µM | 1.4 µM | 13 | 0.34 µM | 18.1 µM | 53 | 34 |  |
| CCOC(=O)c1sc2cc(O)ccc2c1C | > 82 µM | > 82 µM | 82 µM | > 82 µM |  | 9.4 µM | 46.6 µM | 5 |  |  |
| CCOC(=O)c1sc2cc(Oc3ccnc(C(=O)NC)c3)ccc2c1N | > 0.11 µM | > 0.11 µM | 0.11 µM | > 0.11 µM |  | > 0.45 µM | 0.45 µM |  |  |  |
| CCNC(=O)c1sc2cc(Oc3ccnc(C(=O)NC)c3)ccc2c1C | > 100 µM | > 100 µM | > 100 µM | > 100 µM |  | > 100 µM | > 100 µM |  |  |  |
| CCOC(=O)c1cc2ccc(Oc3ccncc3)cc2s1 | > 42.4 µM | > 42.4 µM | 42.4 µM | 7.3 µM | 5.8 | > 43.9 µM | 43.9 µM |  |  |  |
| CCOC(=O)c1cc2ccc(Oc3ccnc(C(=O)NC)c3)cc2o1 | > 100 µM | 66 µM | > 100 µM | 1.4 µM | > 71 | > 100 µM | > 100 µM |  | > 1.5 |  |
| CCOC(=O)c1cc2cc(Oc3ccnc(C(=O)NC)c3)ccc2cc1O | > 100 µM | 0.41 µM | > 100 µM | 0.29 µM | > 340 | 0.18 µM | > 100 µM | > 560 | > 240 |  |
| CCOC(=O)c1sc2cc(Oc3ccccc3)ccc2c1C | > 100 µM | 1 µM | > 100 µM | 1.7 µM | > 59 | > 47.6 µM | 47.6 µM |  | > 100 |  |
| CNC(=O)c1cc(Oc2ccc3c(C)c(C(=O)N(C)C)sc3c2)ccn1 | > 42.5 µM | > 42.5 µM | 42.5 µM | > 42.5 µM |  | > 44.4 µM | 44.4 µM |  |  |  |
| CCOC(=O)c1cc2ccc(OC)cc2s1 | > 70.9 µM | > 70.9 µM | 70.9 µM | 5.1 µM | 14 | 13.1 µM | 44.4 µM | 3.4 |  |  |
| CCC(C)OC(=O)c1ccc2ccc(Oc3ccnc(C(=O)NC)c3)cc2c1 (stereo not given) | > 16 µM | 0.41 µM | 16 µM | 0.013 µM | 1200 | 0.35 µM | 9 µM | 26 | 39 |  |
| CCOC(=O)c1sc2cc(Oc3ccnc(C(=O)NC)c3)ccc2c1CC | 13.5 µM | 0.21 µM | 35.2 µM | 1.3 µM | 27 | > 16.7 µM | 16.7 µM |  | 170 | 2.6 |
| CCOC(=O)c1cc2ccc(O)cc2s1 | > 52.3 µM | > 52.3 µM | 52.3 µM | 8.9 µM | 5.9 | > 46.9 µM | 46.9 µM |  |  |  |
| CNC(=O)c1cc(Oc2ccc3c(C)c(C(=O)OC(C)C)[nH]c3c2)ccn1 | > 14.6 µM | 2.5 µM | 14.6 µM | 1.9 µM | 7.7 | 0.072 µM | 8.4 µM | 120 | 5.8 |  |
